According to ChEMBL document CHEMBL3352155, “Synthesis, antitumor activity, and structure-activity relationship study of trihydroxylated 2,4,6-triphenyl pyridines as potent and selective topoisomerase II inhibitors” (Eur J Med Chem, 2014):
Counter-ions that a name gives are not always drawn.

Legend:
[1] = biological target: DNA topoisomerase 2-alpha (Homo sapiens) (UniProt P11388); assay: Inhibition of recombinant human DNA topoisomerase 2alpha assessed as relaxation of supercoiled DNA pBR322 at 100 uM after 30 mins using ethidium bromide staining by agarose gel electrophoresis
Method in brief: (§1)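 The reaction held 200 ng supercoiled pBR322 with 1 unit human topo IIα, with or without compound, for 30 min at 30 °C. Buffer was 10 mM Tris-HCl pH 7.9, 50 mM NaCl, 5 mM MgCl2, 1 mM EDTA, 1 mM ATP and BSA. EDTA was added to stop it. Products ran on 1% agarose in TAE at 25 V for 4 h, were stained with ethidium bromide, and supercoiled DNA was quantitated under UV.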

[2] = tested on: HEK293; assay: Cytotoxicity against HEK293 cells after 4 days by CCK-8 assay; assay type: cell-based; conditions: Homo sapiens, HEK293, 96 h
Method in brief: (§2)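 Cells were seeded at 2–4 × 10^4 per well and grown overnight in medium with 10% FBS at 37 °C under 5% CO2. On day 2, after 4 h FBS starvation, the medium was replaced with medium holding graded compound concentrations. On day 4, CCK-8 was added for 4 h and A450 was read. IC50 came from a four-parameter logistic fit; three experiments run in triplicate.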

[3] = tested on: DU-145; assay: Cytotoxicity against human DU145 cells after 4 days by CCK-8 assay; assay type: functional, cell-based; conditions: DU-145, 96 h; method in brief: as §2
[4] = tested on: T47D; assay: Cytotoxicity against human T47D cells after 4 days by CCK-8 assay; assay type: functional, cell-based; conditions: 96 h; method in brief: as §2
[5] = biological target: DNA topoisomerase 2-alpha (Homo sapiens) (UniProt P11388); assay: Inhibition of recombinant human DNA topoisomerase 2alpha assessed as relaxation of supercoiled DNA pBR322 at 20 uM after 30 mins using ethidium bromide staining by agarose gel electrophoresis; method in brief: as §1
[6] = biological target: T1, DNA topoisomerase 1 (Homo sapiens) (UniProt P11387); assay: Inhibition of recombinant human DNA topoisomerase 1 assessed as relaxation of supercoiled DNA pBR322 at 100 uM after 30 mins using ethidium bromide staining by agarose gel electrophoresis
T1 sequence (whole entry): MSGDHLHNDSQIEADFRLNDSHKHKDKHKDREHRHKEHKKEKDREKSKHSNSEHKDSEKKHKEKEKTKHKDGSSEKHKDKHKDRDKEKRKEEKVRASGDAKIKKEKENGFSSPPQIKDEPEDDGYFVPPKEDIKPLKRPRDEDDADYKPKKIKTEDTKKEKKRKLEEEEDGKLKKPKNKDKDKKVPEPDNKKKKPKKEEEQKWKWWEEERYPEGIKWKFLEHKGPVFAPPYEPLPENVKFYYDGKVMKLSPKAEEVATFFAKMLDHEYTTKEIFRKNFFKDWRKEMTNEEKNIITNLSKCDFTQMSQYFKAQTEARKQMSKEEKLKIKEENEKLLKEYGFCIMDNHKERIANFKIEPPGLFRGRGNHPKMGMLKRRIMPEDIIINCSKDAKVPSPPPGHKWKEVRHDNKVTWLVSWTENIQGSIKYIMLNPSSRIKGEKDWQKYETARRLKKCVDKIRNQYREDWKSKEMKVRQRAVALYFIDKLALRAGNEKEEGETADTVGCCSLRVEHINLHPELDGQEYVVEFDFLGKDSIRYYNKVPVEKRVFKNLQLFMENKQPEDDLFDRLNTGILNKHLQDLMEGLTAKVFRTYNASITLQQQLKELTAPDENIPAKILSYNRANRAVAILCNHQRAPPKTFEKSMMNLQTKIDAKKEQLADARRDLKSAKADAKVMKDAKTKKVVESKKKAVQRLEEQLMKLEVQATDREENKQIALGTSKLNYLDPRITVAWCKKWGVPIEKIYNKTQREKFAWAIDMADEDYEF
Method in brief: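 A mix of 100 ng supercoiled pBR322 and 1 unit recombinant human topo I, with or without compound, was held 30 min at 37 °C. Buffer was 10 mM Tris-HCl pH 7.9, 150 mM NaCl, 0.1% BSA, 1 mM spermidine and 5% glycerol. A sarcosyl stop solution ended the reaction. Products ran on 1% agarose in TAE at 15 V for 7 h, were stained with ethidium bromide and quantitated under UV.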

[7] = Cytotoxicity against human HCT15 cells […] by CCK-8 assay; assay type: functional, cell-based; conditions: HCT-15; method in brief: as §2

DNA topoisomerase 2-alpha (Homo sapiens), sequence (P11388 whole entry): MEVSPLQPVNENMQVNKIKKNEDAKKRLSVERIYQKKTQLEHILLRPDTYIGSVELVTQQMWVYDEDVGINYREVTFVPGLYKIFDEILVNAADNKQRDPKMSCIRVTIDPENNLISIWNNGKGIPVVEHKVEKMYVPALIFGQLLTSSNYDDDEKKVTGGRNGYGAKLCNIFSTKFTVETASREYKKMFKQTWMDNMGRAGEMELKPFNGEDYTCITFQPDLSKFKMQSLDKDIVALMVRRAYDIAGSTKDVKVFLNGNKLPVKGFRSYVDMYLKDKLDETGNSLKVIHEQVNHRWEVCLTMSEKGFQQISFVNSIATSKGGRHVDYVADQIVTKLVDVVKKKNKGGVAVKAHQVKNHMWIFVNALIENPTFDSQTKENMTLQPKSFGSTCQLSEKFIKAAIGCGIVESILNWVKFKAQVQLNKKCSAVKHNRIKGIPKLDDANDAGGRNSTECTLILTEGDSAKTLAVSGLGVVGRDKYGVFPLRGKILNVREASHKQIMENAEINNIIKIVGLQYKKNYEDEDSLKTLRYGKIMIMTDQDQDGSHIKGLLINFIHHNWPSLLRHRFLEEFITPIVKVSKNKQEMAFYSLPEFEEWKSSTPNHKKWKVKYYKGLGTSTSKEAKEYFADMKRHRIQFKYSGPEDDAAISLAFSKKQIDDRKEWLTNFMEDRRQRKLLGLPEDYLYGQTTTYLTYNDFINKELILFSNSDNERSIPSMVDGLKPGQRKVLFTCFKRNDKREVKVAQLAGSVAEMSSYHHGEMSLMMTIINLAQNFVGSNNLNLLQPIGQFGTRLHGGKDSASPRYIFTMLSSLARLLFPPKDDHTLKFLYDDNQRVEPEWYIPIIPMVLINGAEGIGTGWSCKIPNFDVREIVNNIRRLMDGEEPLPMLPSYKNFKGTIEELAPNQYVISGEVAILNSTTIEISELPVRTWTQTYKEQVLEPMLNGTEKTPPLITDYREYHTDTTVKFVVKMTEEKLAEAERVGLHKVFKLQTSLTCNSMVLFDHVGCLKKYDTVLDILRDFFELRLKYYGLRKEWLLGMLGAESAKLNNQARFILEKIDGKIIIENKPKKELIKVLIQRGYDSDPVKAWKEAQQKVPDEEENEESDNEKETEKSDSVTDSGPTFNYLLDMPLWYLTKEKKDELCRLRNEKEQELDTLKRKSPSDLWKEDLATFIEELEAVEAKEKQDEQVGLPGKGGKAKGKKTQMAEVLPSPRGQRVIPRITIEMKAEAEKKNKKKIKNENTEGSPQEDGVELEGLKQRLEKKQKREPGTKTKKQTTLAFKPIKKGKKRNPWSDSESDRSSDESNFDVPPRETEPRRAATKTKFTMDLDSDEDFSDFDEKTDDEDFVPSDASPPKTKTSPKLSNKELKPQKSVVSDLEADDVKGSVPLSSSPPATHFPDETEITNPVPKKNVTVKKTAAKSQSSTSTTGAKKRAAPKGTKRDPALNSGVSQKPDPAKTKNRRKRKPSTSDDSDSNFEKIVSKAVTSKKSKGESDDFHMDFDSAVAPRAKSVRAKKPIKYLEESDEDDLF

Row | SMILES | inhibition [1] [%] | inhibition [5] [%] | inhibition [6] [%] | IC50 [2] [µM] | IC50 [3] [µM] | IC50 [4] [µM] | IC50 [7] [µM]
1 | Oc1ccc(-c2cc(-c3ccc(O)cc3)nc(-c3ccccc3O)c2)cc1 | 44 | 1.8 | 0 | 26.3 | > 50 | > 50 | > 50
2 | Oc1ccc(-c2cc(-c3ccc(O)cc3)nc(-c3cccc(O)c3)c2)cc1 | 100 | 15.8 | 0 | 0.84 | 5.8 | 4.47 | 3.52
3 | CC[C@@]1(O)C(=O)OCc2c1cc1n(c2=O)Cc2cc3ccccc3nc2-1 [CAMPTOTHECIN] | – | – | – | 0.28 | – | 0.75 | 1.98
4 | Oc1ccc(-c2cc(-c3cccc(O)c3)cc(-c3cccc(O)c3)n2)cc1 | 100 | 3.7 | 0 | 1.56 | 1.94 | 3.92 | 3.09
5 | Oc1ccc(-c2cc(-c3ccc(O)cc3)nc(-c3ccc(O)cc3)c2)cc1 | 79.1 | 7.9 | 3.8 | 0.79 | 3.16 | 4.27 | 5.12
6 | Oc1ccc(-c2cc(-c3ccccc3O)cc(-c3ccc(O)cc3)n2)cc1 | 100 | 5.4 | 0.4 | 0.78 | 0.98 | 5.35 | 1.92
7 | COc1cc([C@@H]2c3cc4c(cc3[C@@H](O[C@@H]3O[C@@H]5CO[C@@H](C)O[C@H]5[C@H](O)[C@H]3O)[C@H]3COC(=O)[C@H]23)OCO4)cc(OC)c1O [ETOPOSIDE] | – | – | – | 1.04 | – | 8.74 | 7.74
8 | Oc1ccc(-c2cc(-c3cccc(O)c3)nc(-c3cccc(O)c3)c2)cc1 | 100 | 9.6 | 0 | 0.73 | 1.76 | 2.23 | 3.81
9 | COc1cccc2c1C(=O)c1c(O)c3c(c(O)c1C2=O)C[C@@](O)(C(=O)CO)C[C@@H]3O[C@H]1C[C@H](N)[C@H](O)[C@H](C)O1 [DOXORUBICIN HYDROCHLORIDE] | – | – | – | 1.22 | 3.89 | 3.12 | –
10 | Oc1cccc(-c2cc(-c3cccc(O)c3)nc(-c3cccc(O)c3)c2)c1 | 100 | 8.3 | 0 | 0.74 | 4.04 | 2.05 | 3.95
11 | Oc1ccc(-c2cc(-c3cccc(O)c3)cc(-c3ccc(O)cc3)n2)cc1 | 90.1 | 48.2 | 0 | > 50 | 1.4 | 4.07 | > 50
12 | Oc1ccc(-c2cc(-c3cccc(O)c3)cc(-c3ccccc3O)n2)cc1 | 31.3 | 1.6 | 8.4 | > 50 | > 50 | > 50 | > 50

Now from value to molecule, other results behind:

Row | inhibition [1] [%] | inhibition [5] [%] | inhibition [6] [%] | SMILES | IC50 [2] [µM] | IC50 [3] [µM] | IC50 [4] [µM] | IC50 [7] [µM]
13 | 80.6 | 38.5 | 1.5 | Oc1ccc(-c2cc(-c3cccc(O)c3)nc(-c3ccccc3O)c2)cc1 | 7.42 | 3.42 | 4.81 | 5.83
14 | 100 | 9.3 | 0 | Oc1cccc(-c2cc(-c3ccccc3O)cc(-c3cccc(O)c3)n2)c1 | 0.13 | > 50 | 4.57 | 5.15
15 | 95.1 | 10.1 | 0 | Oc1ccccc1-c1cc(-c2ccccc2O)nc(-c2ccccc2O)c1 | 0.14 | 5.04 | 2.51 | 2.18
16 | 92.2 | 7.4 | 0 | Oc1ccc(-c2cc(-c3ccccc3O)cc(-c3cccc(O)c3)n2)cc1 | 5.65 | 5.37 | 0.65 | 4.85
17 | 11.3 | – | 1.9 | Oc1cccc(-c2cc(-c3cccc(O)c3)nc(-c3ccccc3O)c2)c1 | > 50 | > 50 | > 50 | > 50
18 | 99.4 | 7.1 | 4.9 | Oc1cccc(-c2cc(-c3ccccc3O)nc(-c3ccccc3O)c2)c1 | 0.08 | 5.4 | 3.42 | 5.02
19 | 46.9 | 2.9 | 3.7 | Oc1ccc(-c2cc(-c3ccccc3O)nc(-c3ccccc3O)c2)cc1 | > 50 | > 50 | 18.3 | > 50
20 | 87.9 | 6.6 | 0 | Oc1cccc(-c2cc(-c3ccccc3O)cc(-c3ccccc3O)n2)c1 | 0.73 | 3.98 | 5.76 | 3.39
21 | 77.6 | 21.3 | 0.3 | Oc1ccc(-c2cc(-c3ccccc3O)cc(-c3ccccc3O)n2)cc1 | 6.99 | 0.36 | 0.96 | 8.24
